Data reported in ChEMBL document CHEMBL1921681, “Difluoromethylbenzoxazole pyrimidine thioether derivatives: a novel class of potent non-nucleoside HIV-1 reverse transcriptase inhibitors” (J Med Chem, 2011).
Values after ≈ are worked out from the molar mass of the structure shown.

Legend:
[1] = tested on: Human immunodeficiency virus 1; assay: Antiviral activity against Human immunodeficiency virus 1 HXB2 harboring reverse transcriptase K103N and Y181C mutant infected in human MT4 cells stably transformed with HIV1 LTR-EGFP after 3 days by fluorescence microscopic analysis; assay type: functional, organism-based; details: Human immunodeficiency virus 1, HXB2, MT4, 72 h
[2] = tested on: Human immunodeficiency virus 1; assay: Antiviral activity against Human immunodeficiency virus 1 3B infected in human MT4 cells stably transformed with HIV1 LTR-EGFP after 3 days by fluorescence microscopic analysis; assay type: functional, organism-based; details: MT4, 72 h
Method in brief: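 MT4 cells carrying an HIV LTR-EGFP reporter (150 000 cells/mL) infected with HIV-1 IIIB at MOI 0.01, with or without graded inhibitor concentrations. After 3 days, replication read as EGFP fluorescence and expressed as EC50. Cell line maintained in RPMI 1640 with 10% heat-inactivated FCS, 2 mM L-glutamine, gentamicin, G418, at 37 °C, 5% CO2.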

[3] = Selectivity ratio of CC50 for mock-infected human MT4 cells to EC50 for Human immunodeficiency virus 1 3B infected in human MT4 cells; assay type: ADME, cell-based; details: read-out: Ratio CC50/EC50
Method in brief: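 Ratio of two values run in parallel. CC50 came from mock-infected CMV-EGFP MT4 cells (150 000 cells/mL, 3 days, EGFP fluorescence). EC50 came from MT4-LTR-EGFP cells (150 000 cells/mL) infected with HIV-1 IIIB at MOI 0.01 with or without inhibitor, with replication read as EGFP fluorescence after 3 days. SI = CC50/EC50.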

[4] = Cytotoxicity against mock infected human MT4 cells after 3 days by EGFP fluorescence microscopic analysis; assay type: cell-based
Method in brief: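 Mock-infected MT4 cells stably carrying a CMV-EGFP reporter, seeded at 150 000 cells/mL and cultured with or without serial compound concentrations. MT4 cells kept in RPMI 1640 with 10% heat-inactivated FCS, 2 mM L-glutamine, 0.1% NaHCO3, gentamicin and G418, at 37 °C under 5% CO2. After 3 days, proliferation was read as EGFP fluorescence, giving CC50.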

[5] = Dissociation constant, pKa of the compound; assay type: physicochemical
Cytochrome P450 2C9 = Cytochrome P450 2C9 (Homo sapiens, UniProt P11712); assay: Inhibition of CYP2C9; assay type: ADME
Chain of Cytochrome P450 2C9 (P11712 whole entry): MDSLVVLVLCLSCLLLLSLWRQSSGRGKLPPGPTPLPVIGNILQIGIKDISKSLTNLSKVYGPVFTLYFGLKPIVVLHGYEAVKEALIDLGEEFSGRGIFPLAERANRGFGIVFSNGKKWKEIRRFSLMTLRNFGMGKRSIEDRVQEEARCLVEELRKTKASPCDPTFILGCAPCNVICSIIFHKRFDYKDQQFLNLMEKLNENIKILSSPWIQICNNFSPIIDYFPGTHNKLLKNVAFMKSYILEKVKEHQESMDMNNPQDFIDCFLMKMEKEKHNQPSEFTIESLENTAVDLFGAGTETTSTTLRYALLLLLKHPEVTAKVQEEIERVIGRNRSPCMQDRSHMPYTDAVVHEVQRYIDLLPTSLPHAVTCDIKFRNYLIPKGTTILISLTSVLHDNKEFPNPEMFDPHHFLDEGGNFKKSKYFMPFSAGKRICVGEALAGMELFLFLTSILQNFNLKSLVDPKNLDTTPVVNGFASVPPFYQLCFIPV

[6] = Metabolic stability of the compound in human liver microsomes after 15 mins; assay type: ADME, Microsome; details: read-out: Stability
Cytochrome P450 3A4 = Cytochrome P450 3A4 (Homo sapiens, UniProt P08684); assay: Inhibition of CYP3A4; assay type: ADME
Chain of Cytochrome P450 3A4 (P08684 whole entry): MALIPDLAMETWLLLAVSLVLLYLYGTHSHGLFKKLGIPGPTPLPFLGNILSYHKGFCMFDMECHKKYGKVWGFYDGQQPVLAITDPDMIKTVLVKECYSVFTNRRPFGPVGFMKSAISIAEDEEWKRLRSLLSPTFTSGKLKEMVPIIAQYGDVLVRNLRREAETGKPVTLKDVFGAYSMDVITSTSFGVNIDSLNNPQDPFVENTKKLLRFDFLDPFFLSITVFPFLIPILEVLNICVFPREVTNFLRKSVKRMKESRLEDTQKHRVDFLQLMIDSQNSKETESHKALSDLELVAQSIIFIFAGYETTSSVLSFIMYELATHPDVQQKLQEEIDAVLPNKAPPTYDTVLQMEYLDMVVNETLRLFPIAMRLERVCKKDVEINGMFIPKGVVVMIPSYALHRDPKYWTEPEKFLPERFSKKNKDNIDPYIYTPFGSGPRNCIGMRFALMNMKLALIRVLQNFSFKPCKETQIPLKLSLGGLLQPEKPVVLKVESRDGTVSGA

Cytochrome P450 2D6 = Cytochrome P450 2D6 (Homo sapiens, UniProt P10635); assay: Inhibition of CYP2D6; assay type: ADME
Chain of Cytochrome P450 2D6 (P10635 whole entry): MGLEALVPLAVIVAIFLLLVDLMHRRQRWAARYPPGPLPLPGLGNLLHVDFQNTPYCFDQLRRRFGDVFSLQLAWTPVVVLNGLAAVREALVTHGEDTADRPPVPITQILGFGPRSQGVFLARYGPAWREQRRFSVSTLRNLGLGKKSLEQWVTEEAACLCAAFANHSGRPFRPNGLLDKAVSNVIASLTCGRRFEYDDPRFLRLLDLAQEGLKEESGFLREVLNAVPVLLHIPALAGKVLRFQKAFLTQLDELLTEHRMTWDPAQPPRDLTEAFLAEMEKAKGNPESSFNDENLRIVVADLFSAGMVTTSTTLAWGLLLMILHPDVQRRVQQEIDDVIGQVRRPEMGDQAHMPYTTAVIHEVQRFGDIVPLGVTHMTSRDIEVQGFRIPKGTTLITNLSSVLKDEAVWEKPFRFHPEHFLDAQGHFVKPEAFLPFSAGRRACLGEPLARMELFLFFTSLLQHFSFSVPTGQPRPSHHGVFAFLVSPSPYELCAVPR

[7] = Lipophilicity, log D of the compound; assay type: physicochemical; details: octanol/water
[8] = Aqueous solubility of the compound; assay type: physicochemical; details: buffer
[9] = Apparent permeability of the compound across human Caco2 cells; assay type: ADME, cell-based; details: Caco-2
[10] = tested on: Human immunodeficiency virus 1; assay: Selectivity ratio of EC50 for Human immunodeficiency virus 1 HXB2 harboring reverse transcriptase K103N and Y181C mutant infected in human MT4 cells to EC50 for Human immunodeficiency virus 1 3B infected in human MT4 cells; assay type: functional

SMILES | EC50 [1] | EC50 [2] | selectivity ratio [3] | CC50 at 72 h [4] | also measured
Nc1ccnc(SC(F)(F)c2nc3ccccc3o2)n1 | > 33 µM | 0.26 µM | 129 | 33.5 µM | 
Cc1ccnc(SC(F)(F)c2nc3ccccc3o2)n1 | 67 µM | 0.11 µM | > 800 | > 100 µM | pKa [5]: 3.6; inhibition (INH) (Cytochrome P450 2C9): < 30%; remaining at 0.25 h [6]: 90%; inhibition (INH) (Cytochrome P450 3A4): < 30%; inhibition (INH) (Cytochrome P450 2D6): < 30%; logD [7]: 3.9; solubility [8]: 200 µM (≈ 58.7 µg/mL); Papp [9]: 34.6 ×10⁻⁶ cm/s
CC(C)c1ccnc(SC(F)(F)c2nc3ccccc3o2)n1 | > 98.4 µM | 0.13 µM | > 774 | > 98.4 µM | 
Cc1cc(C)nc(SC(F)(F)c2nc3ccccc3o2)n1 | 77.2 µM | 0.95 µM | > 100 | > 98.4 µM | pKa [5]: 1.3
Cc1cccc2oc(C(F)(F)Sc3nccc(N)n3)nc12 | > 20 µM | 0.83 µM | 24 | 20 µM | 
FC(F)(Sc1nccc(C2CC2)n1)c1nc2ccccc2o1 | 67.9 µM | 0.16 µM | 484 | 77.5 µM | 
Cc1ccnc(S(=O)(=O)C(F)(F)c2nc3ccccc3o2)n1 | > 61 µM | 7.9 µM | 8 | 61 µM | 
Cc1ccnc(SC(F)(F)c2nc3c(C)cccc3o2)n1 | > 98.4 µM | 0.17 µM | > 570 | > 98.4 µM | 
Cc1ccnc(SC(F)(F)c2nc3cccc(Cl)c3o2)n1 | 60 µM | 0.14 µM | > 700 | > 98.4 µM | Ratio EC50 [10]: 30
Cc1ccnc(SC(F)(F)c2nc3c(Cl)cccc3o2)n1 | 79 µM | 0.098 µM | > 1000 | > 98.4 µM | Ratio EC50 [10]: 30
COCc1ccnc(SC(F)(F)c2nc3ccccc3o2)n1 | > 98.4 µM | 0.66 µM | > 142 | > 98.4 µM | 
CCc1ccnc(SC(F)(F)c2nc3ccccc3o2)n1 | 57 µM | 0.0064 µM | > 15000 | > 98 µM | 
Cc1ccnc(SC(F)(F)c2nc3cccc(C)c3o2)n1 | 55.4 µM | 0.2 µM | > 490 | > 98.4 µM | 
CC(=O)Nc1ccnc(SC(F)(F)c2nc3ccccc3o2)n1 | > 98.4 µM | 43.3 µM | > 2.3 | > 98.4 µM | 
c1cnc(SCc2nc3ccccc3o2)nc1 |  | 35.3 µM |  |  | 
Nc1ccnc(SC(F)(F)c2nc3c(Cl)cccc3o2)n1 | > 28 µM | > 28 µM | < 1 | 28.8 µM | Ratio EC50 [10]: 30
FC(F)(Sc1ncccn1)c1nc2ccccc2o1 |  | 3.14 µM |  |  | 
